{"data": "Results collected from several papers", "note": "Lines come from different studies, so protocols differ."}
{"Structure (SMILES)": "CCc1nc(C(N)=O)c(Nc2ccc(N3CCC(N4CCN(C)CC4)CC3)c(OC)c2)nc1NC1CCOCC1", "cell line": "MOLM-13", "test": "cell growth or viability", "conditions": "72 h", "measurement": "GI50", "value": "0.032 µM"}
{"Structure (SMILES)": "COc1ncnc(C2CC2)c1-c1ncc2cnn(Cc3ccc(-c4nc(C(F)(F)F)cn4C(C)C)cc3)c2n1", "cell line": "CHP-212", "test": "cell growth or viability, SRB", "conditions": "12.5 µM", "measurement": "viability", "value": "85.3%"}
{"Structure (SMILES)": "CNCc1ccc(-c2cc(-c3nc(-c4ccc(S(=O)(=O)C(C)C)cc4)cnc3N)on2)cc1", "cell line": "CT26", "test": "cell growth or viability, ATP luminescence", "conditions": "48 h", "measurement": "IC50", "value": "1.98 µM"}
{"Structure (SMILES)": "CCCCCCCCCCCCCCCCCCOc1cccc(CC(=O)OCC[N+]2(C)CCCC2)c1", "cell line": "NCI-H23", "test": "cell growth or viability, SRB", "conditions": "10 µM", "measurement": "inhibition", "value": "24.6%"}
{"Structure (SMILES)": "COc1cccc2c1C(=O)c1c(O)c3c(c(O)c1C2=O)C[C@@](O)(C(=O)CO)C[C@@H]3O[C@H]1C[C@H](N)[C@H](O)[C@H](C)O1", "cell line": "CHP-212", "test": "cell growth or viability, SRB", "conditions": "0.3704 µM", "measurement": "viability", "value": "19.4%"}
{"Structure (SMILES)": "O=C(O[C@@H]1COC(=O)c2cc(O)c(O)c(O)c2-c2c(cc(O)c(O)c2O)C(=O)O[C@H]1[C@@H]1OC(=O)c2cc(O)c(O)c(O)c2-c2c(O)c(O)c(O)c3c2C(=O)O[C@H]1[C@@H]3O)c1cc(O)c(O)c(O)c1", "cell line": "SIM-A9", "test": "NO release, inhibitor, Griess", "conditions": "10.7 µM, LPS-stimulated", "measurement": "inhibition", "value": "52%"}
{"Structure (SMILES)": "CC(=O)O[C@H]1C(=O)[C@@]2(C)[C@H]([C@H](OC(=O)c3ccccc3)[C@]3(O)C[C@H](OC(=O)[C@H](O)[C@@H](NC(=O)c4ccccc4)c4ccccc4)C(C)=C1C3(C)C)[C@]1(OC(C)=O)CO[C@@H]1C[C@@H]2O", "cell line": "CHP-212", "test": "cell growth or viability, SRB", "conditions": "0.1235 µM", "measurement": "viability", "value": "21.3%"}
{"Structure (SMILES)": "COc1ccc2/c(=N/c3ccccc3NC(=O)[C@H](C)N)cc(-c3ccc4c(c3)OCCO4)oc2c1", "cell line": "MOLM-13", "test": "cell growth or viability, CCK-8", "conditions": "1 µM", "measurement": "inhibition", "value": "6.88%"}
{"Structure (SMILES)": "O=C(C[C@@H](C(F)F)n1ccc(F)n1)N1CCC(O)(Cn2cnc3c(cnn3-c3ccc(F)cc3)c2=O)CC1", "cell line": "CHP-212", "test": "cell growth or viability, SRB", "conditions": "82.3 nM", "measurement": "viability", "value": "47.2%"}
{"Structure (SMILES)": "Cc1c(Cl)c(=O)oc2cc(OCCCCSC#N)ccc12", "cell line": "SW1573", "test": "cell growth or viability, SRB", "measurement": "GI50", "value": "5.8 µM"}
{"Structure (SMILES)": "C[C@@H]1COCCN1c1cc(C2([S@](C)(=N)=O)CC2)nc(-c2cc[nH]c3nccc2-3)n1", "cell line": "CT26", "test": "cell growth or viability, ATP luminescence", "conditions": "48 h", "measurement": "IC50", "value": "8.64 µM"}
{"Structure (SMILES)": "CCCCCCCCCCCCCCCCCCOc1ccccc1CC(=O)OCC[N+](C)(C)C", "cell line": "NCI-H23", "test": "cell growth or viability, SRB", "conditions": "10 µM", "measurement": "inhibition", "value": "59.8%"}
{"Structure (SMILES)": "C(=N\\Nc1cc(N/N=C/c2cccc3cccnc23)ncn1)/c1cccc2cccnc12", "cell line": "Bel-7402", "test": "cell growth or viability, MTT", "conditions": "48 h", "measurement": "IC50", "value": "17.6 µM"}
{"Structure (SMILES)": "COCCC(=O)Nc1ccccc1/N=c1\\cc(-c2ccc3c(c2)OCO3)oc2ccccc12", "cell line": "MOLM-13", "test": "cell growth or viability, CCK-8", "conditions": "1 µM", "measurement": "inhibition", "value": "6.03%"}
{"Structure (SMILES)": "[NH2][Pt]([NH2])([Cl])[Cl]", "cell line": "SW1573", "test": "cell growth or viability, SRB", "measurement": "GI50", "value": "2.7 µM"}
{"Structure (SMILES)": "C(=N\\Nc1cc(N/N=C/c2ccc3ccccc3n2)ncn1)/c1ccc2ccccc2n1", "cell line": "Bel-7402", "test": "cell growth or viability, MTT", "conditions": "48 h", "measurement": "IC50", "value": "34 µM"}
{"Structure (SMILES)": "O=C(N[C@@H](CSCc1ccccc1)C(=O)NO)c1ccccc1", "cell line": "NCI-H1573", "test": "cell growth or viability, MTT", "conditions": "48 h", "measurement": "IC50", "value": "11.3 µM"}
{"Structure (SMILES)": "CC(C)C[C@H](NC(=O)[C@H](Cc1ccccc1)NC(=O)c1cnccn1)B(O)O", "cell line": "CHP-212", "test": "cell growth or viability, SRB", "conditions": "0.3704 µM", "measurement": "viability", "value": "88%"}
{"Structure (SMILES)": "CCCCCCCCCCCCCCCCCCOc1ccc(CC(=O)OCC[N+](C)(C)C)cc1", "cell line": "NCI-H23", "test": "cell growth or viability, SRB", "conditions": "10 µM", "measurement": "inhibition", "value": "6.67%"}
{"Structure (SMILES)": "NCCCCC(=O)Nc1ccccc1/N=c1\\cc(-c2ccc3c(c2)OCO3)oc2ccccc12", "cell line": "MOLM-13", "test": "cell growth or viability, CCK-8", "conditions": "1 µM", "measurement": "inhibition", "value": "-0.26%"}
{"Structure (SMILES)": "CNC(=O)c1cc(Oc2ccc(NC(=O)Nc3ccc(Cl)c(C(F)(F)F)c3)cc2)ccn1", "cell line": "Bel-7402", "test": "cell growth or viability, MTT", "conditions": "48 h", "measurement": "IC50", "value": "5.06 µM"}
{"Structure (SMILES)": "COC(=O)[C@H]1[C@@H](O)[C@@]2(O)c3c(OC)cc(O[C@@H]4O[C@@H]([C@H](O)CO)CO[C@H]4OC)cc3O[C@@]2(c2ccc(OC)cc2)[C@@H]1c1ccccc1", "cell line": "C6661", "test": "cell growth or viability, MTS", "conditions": "72 h", "measurement": "IC50", "value": "0.005 µM"}
{"Structure (SMILES)": "CC(C)(C)[C@H](N)C(=O)Nc1ccccc1/N=c1\\cc(-c2ccc3c(c2)OCO3)oc2ccccc12", "cell line": "MOLM-13", "test": "cell growth or viability, CCK-8", "conditions": "1 µM", "measurement": "inhibition", "value": "4.05%"}
{"Structure (SMILES)": "O=C(N[C@@H](CSCc1ccc([N+](=O)[O-])cc1)C(=O)NO)c1ccccc1", "cell line": "NCI-H1573", "test": "cell growth or viability, MTT", "conditions": "48 h", "measurement": "IC50", "value": "2.37 µM"}
{"Structure (SMILES)": "CCCCCCCCCCCCCCCCCCOc1ccccc1CC(=O)OCC[N+](CC)(CC)CC", "cell line": "NCI-H23", "test": "cell growth or viability, SRB", "conditions": "10 µM", "measurement": "inhibition", "value": "86.9%"}
{"Structure (SMILES)": "Nc1nc2ccc(-c3c/c(=N\\c4ccccc4NC(=O)C4CCNC4)c4ccccc4o3)cc2o1 (centres unmarked)", "cell line": "MOLM-13", "test": "cell growth or viability, CCK-8", "conditions": "1 µM", "measurement": "inhibition", "value": "41.4%"}
{"Structure (SMILES)": "N#CSCCCCOc1ccc2c(-c3ccccc3)cc(=O)oc2c1", "cell line": "SW1573", "test": "cell growth or viability, SRB", "measurement": "GI50", "value": "25 µM"}
{"Structure (SMILES)": "CCCCCCCCCCCCCCCCCCOc1cccc(CC(=O)OCCC[N+](C)(C)C)c1", "cell line": "NCI-H23", "test": "cell growth or viability, SRB", "conditions": "10 µM", "measurement": "inhibition", "value": "24.1%"}
{"Structure (SMILES)": "Cc1cnc(CNC(=O)c2c(=O)c3ccc(N4CCCN(C)CC4)nc3n3c2sc2ccccc23)cn1", "cell line": "C6661", "test": "cell growth or viability, MTS", "conditions": "72 h", "measurement": "IC50", "value": "0.5 µM"}
{"Structure (SMILES)": "CCCCCCCCCCCCCCCCCCOc1cccc(CC(=O)OCC[N+](C)(C)C)c1", "cell line": "NCI-H23", "test": "cell growth or viability, SRB", "conditions": "10 µM", "measurement": "inhibition", "value": "11%"}
{"Structure (SMILES)": "NCCC(=O)Nc1ccccc1/N=c1\\cc(-c2ccc3nc(N)oc3c2)oc2ccccc12", "cell line": "MOLM-13", "test": "cell growth or viability, CCK-8", "conditions": "1 µM", "measurement": "inhibition", "value": "60.4%"}
{"Structure (SMILES)": "CCCCCCCCCCCCCCCCCCOc1ccc(CC(=O)OCC[N+]2(C)CCCCC2)cc1", "cell line": "NCI-H23", "test": "cell growth or viability, SRB", "conditions": "10 µM", "measurement": "inhibition", "value": "13.3%"}
{"Structure (SMILES)": "NCCC(=O)Nc1ccccc1/N=c1\\cc(-c2ccc3c(c2)OCO3)oc2ccccc12", "cell line": "MOLM-13", "test": "cell growth or viability, CCK-8", "conditions": "1 µM", "measurement": "inhibition", "value": "2.07%"}
{"Structure (SMILES)": "CCCCCCCCCCCCCCCCCCOc1cccc(CC(=O)OCC[N+](CC)(CC)CC)c1", "cell line": "NCI-H23", "test": "cell growth or viability, SRB", "conditions": "10 µM", "measurement": "inhibition", "value": "64.3%"}
{"Structure (SMILES)": "COc1ccc2oc(-c3ccc4nc(N)oc4c3)c/c(=N\\c3ccccc3NC(=O)CCN)c2c1", "cell line": "MOLM-13", "test": "cell growth or viability, CCK-8", "conditions": "1 µM", "measurement": "inhibition", "value": "61.4%"}
